# Measured values as given in ChEMBL document CHEMBL1144441, “Identification of a novel cardenolide (2''-oxovoruscharin) from Calotropis procera and the hemisynthesis of novel derivatives displaying potent in vitro antitumor activities and high in vivo tolerance: structure-activity relationship analyses” (J Med Chem, 2005).
# Assays:
# [1] = test system: H4; assay: In vitro cytotoxic activity against human H4 cancer cell lines after 3 days of culture; format: functional
# Outline: (§1)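 MTT overall-growth panel across 57 human cancer lines. Cells were plated for 24 h at 10 000–40 000 cells/mL, depending on cell type. Drugs were given at nine concentrations, 10^-9 to 10^-5 M in semilog steps, for 3 days. Absorbance was read at 570 nm with a 630 nm reference, in sextuplicate. Surviving cells are expressed as % of untreated control (100%).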
# [2] = In vitro cytotoxic activity against human C32 cancer cell lines after 3 days of culture; format: functional; outline: as §1
# [3] = test system: T-24; assay: In vitro cytotoxic activity against human T24 cancer cell lines after 3 days of culture; format: functional
# Outline: (§2)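 Human cancer cell lines, seeded 10 000–40 000 cells/mL and plated for 24 h, then exposed 72 h to nine drug concentrations from 10^-9 to 10^-5 M in semilog steps. Overall growth read by MTT reduction to formazan, absorbance at 570 nm (reference 630 nm). Sextuplicate wells; IC50 is the concentration reducing overall growth by 50% versus untreated control.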
# [4] = test system: A204; assay: In vitro cytotoxic activity against human A204 cancer cell lines after 3 days of culture; format: functional; outline: as §1
# [5] = test system: A-427; assay: In vitro cytotoxic activity against human A427 cancer cell lines after 3 days of culture; format: functional; outline: as §1
# [6] = test system: A549; assay: In vitro cytotoxic activity against human A549 cancer cell lines after 3 days of culture; format: functional; outline: as §1
# [7] = test system: ACHN; assay: In vitro cytotoxic activity against human ACHN cancer cell lines after 3 days of culture; format: functional; outline: as §1
# [8] = test system: FaDu; assay: In vitro cytotoxic activity against human FaDu cancer cell lines after 3 days of culture; format: functional; outline: as §1
# [9] = In vitro cytotoxic activity against human G361 cancer cell lines after 3 days of culture; format: functional; outline: as §1
# [10] = test system: HT-29; assay: In vitro cytotoxic activity against human HT-29 cancer cell lines after 3 days of culture; format: functional; outline: as §1
# [11] = test system: ZR-75-1; assay: In vitro cytotoxic activity against human ZR-75-1 cancer cell lines after 3 days of culture; format: functional; outline: as §2
# [12] = test system: Malme-3M; assay: In vitro cytotoxic activity against human MALME-3M cancer cell lines after 3 days of culture; format: functional; outline: as §1
# [13] = In vitro cytotoxic activity against human […] cancer cell lines after 3 days of culture; format: functional; outline: as §1
# [14] = In vitro cytotoxic activity against human SK-LMS-1 cancer cell lines after 3 days of culture; format: functional; outline: as §1
# [15] = In vitro cytotoxic activity against human SK-UT-1B cancer cell lines after 3 days of culture; format: functional; outline: as §2
# [16] = test system: SK-MEL-28; assay: In vitro cytotoxic activity against human SKMEL-28 cancer cell lines after 3 days of culture; format: functional; outline: as §2
# [17] = test system: LoVo; assay: In vitro cytotoxic activity against human LoVo cancer cell lines after 3 days of culture; format: functional; outline: as §1
# [18] = test system: PC-3; assay: In vitro cytotoxic activity against human PC-3 cancer cell lines after 3 days of culture; format: functional; outline: as §1
# [19] = test system: T98G; assay: In vitro cytotoxic activity against human T98G cancer cell lines after 3 days of culture; format: functional; outline: as §2
# [20] = test system: WiDr; assay: In vitro cytotoxic activity against human WiDr cancer cell lines after 3 days of culture; format: functional; outline: as §2
# [21] = In vitro cytotoxic activity against human 769-P cancer cell lines after 3 days of culture; format: functional; outline: as §1
# [22] = test system: 786-0; assay: In vitro cytotoxic activity against human 786-O cancer cell lines after 3 days of culture; format: functional; outline: as §1
# [23] = test system: A498; assay: In vitro cytotoxic activity against human A-498 cancer cell lines after 3 days of culture; format: functional; outline: as §1
# [24] = test system: BT-20; assay: In vitro cytotoxic activity against human BT-20 cancer cell lines after 3 days of culture; format: functional; outline: as §1
# [25] = test system: DLD-1; assay: In vitro cytotoxic activity against human DLD-1 cancer cell lines after 3 days of culture; format: functional; outline: as §1
# [26] = test system: DU-145; assay: In vitro cytotoxic activity against human DU145 cancer cell lines after 3 days of culture; format: functional; outline: as §1
# [27] = In vitro cytotoxic activity against human Hs 683 cancer cell lines after 3 days of culture; format: functional; outline: as §1
# [28] = test system: LNCaP; assay: In vitro cytotoxic activity against human LNCaP cancer cell lines after 3 days of culture; format: functional; outline: as §1
# [29] = In vitro cytotoxic activity against human SCC-9 cancer cell lines after 3 days of culture; format: functional; outline: as §1
# [30] = In vitro cytotoxic activity against human SW948 cancer cell lines after 3 days of culture; format: functional; outline: as §2
# [31] = test system: T47D; assay: In vitro cytotoxic activity against human T-47D cancer cell lines after 3 days of culture; format: functional; outline: as §2
# [32] = In vitro cytotoxic activity against human AL-12T cancer cell lines after 3 days of culture; format: functional; outline: as §1
# [33] = test system: BXPC-3; assay: In vitro cytotoxic activity against human BxPC-3 cancer cell lines after 3 days of culture; format: functional; outline: as §1
# [34] = test system: CAKI-2; assay: In vitro cytotoxic activity against human CAKI-2 cancer cell lines after 3 days of culture; format: functional; outline: as §1
# [35] = target: Sodium/potassium-transporting ATPase subunit alpha-1 (Sus scrofa, UniProt P05024); assay: In vitro inhibitory activity against porcine Na+/K+-ATPase
# Outline: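 Porcine cerebral cortex Na+/K+-ATPase (3 × 10-3 units), preincubated 30 min at 37 °C in 30 mM Tris-HCl pH 7.4, 5 mM MgCl2 with inhibitor (1 to 50 000 nM). ADP formation coupled via pyruvate kinase/lactate dehydrogenase, excess phosphoenolpyruvate, to NADH oxidation.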
# [36] = test system: Mus musculus; assay: Maximum tolerated dose after intraperitoneal administration in mouse (period of 28 days); format: functional
# Outline: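 Healthy, non-tumour-bearing B6D2F1 mice given one acute intraperitoneal dose, three mice per dose group, doses 5, 10, 20, 40, 80, 120 and 160 mg/kg. Survival and body weight followed for 28 days after injection. MTD is the highest single dose causing no deaths over the period.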
# [37] = test system: A549; assay: Concentration required for 50% growth inhibition of human A549 cancer cell lines after 3 days of culture; format: functional, cell-based; conditions: A549, 72 h
# Outline: (§3)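 MTT overall-growth assay on the five lines. Cells were plated for 24 h at 10 000–40 000 cells/mL, depending on cell type. Nine concentrations from 10^-9 to 10^-5 M in semilog steps were applied for 72 h. Formazan was read at 570 nm against a 630 nm reference, in sextuplicate. IC50 = concentration reducing overall growth by 50% versus untreated control.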
# [38] = test system: U373 MG; assay: Concentration required for 50% growth inhibition of human U373 cancer cell lines after 3 days of culture; format: functional, cell-based, U-373MG ATCC; conditions: 72 h; outline: as §3
# [39] = test system: HCT-15; assay: Concentration required for 50% growth inhibition of human HCT-15 cancer cell lines after 3 days of culture; format: functional, cell-based; conditions: HCT-15, 72 h; outline: as §3
# [40] = test system: HCT-15; assay: In vitro cytotoxic activity against human HCT-15 cancer cell lines after 3 days of culture; format: functional; outline: as §1
# [41] = In vitro cytotoxic activity against human HT144 cancer cell lines after 3 days of culture; format: functional; outline: as §1
# [42] = test system: HT-1080; assay: In vitro cytotoxic activity against human HT1080 cancer cell lines after 3 days of culture; format: functional; outline: as §1
# [43] = In vitro cytotoxic activity against human Hs 174.T cancer cell lines after 3 days of culture; format: functional; outline: as §1
# [44] = In vitro cytotoxic activity against human Hs 766.T cancer cell lines after 3 days of culture; format: functional; outline: as §1
# [45] = test system: MES-SA; assay: In vitro cytotoxic activity against human MES-SA cancer cell lines after 3 days of culture; format: functional; outline: as §1
# [46] = test system: PANC-1; assay: In vitro cytotoxic activity against human Panc-1 cancer cell lines after 3 days of culture; format: functional; outline: as §1
# [47] = In vitro cytotoxic activity against human SW1088 cancer cell lines after 3 days of culture; format: functional; outline: as §2
# [48] = In vitro cytotoxic activity against human SW1783 cancer cell lines after 3 days of culture; format: functional; outline: as §2
# [49] = test system: U-87 MG; assay: In vitro cytotoxic activity against human U87MG cancer cell lines after 3 days of culture; format: functional, U-87MG ATCC; outline: as §2
# [50] = test system: CFPAC-1; assay: In vitro cytotoxic activity against human CFPAC-1 cancer cell lines after 3 days of culture; format: functional; outline: as §1
# [51] = In vitro cytotoxic activity against human Capan-2 cancer cell lines after 3 days of culture; format: functional; outline: as §1
# [52] = test system: HT1197; assay: In vitro cytotoxic activity against human HT1197 cancer cell lines after 3 days of culture; format: functional; outline: as §1
# [53] = test system: U373 MG; assay: In vitro cytotoxic activity against human U-373MG cancer cell lines after 3 days of culture; format: functional, U-373MG ATCC; outline: as §2
# [54] = In vitro cytotoxic activity against human Su.86.86 cancer cell lines after 3 days of culture; format: functional; outline: as §2
# [55] = test system: MIA PaCa-2; assay: In vitro cytotoxic activity against human MiaPaca-2 cancer cell lines after 3 days of culture; format: functional; outline: as §1
# [56] = test system: MDA-MB-231; assay: In vitro cytotoxic activity against human MDA-MB-231 cancer cell lines after 3 days of culture; format: functional; outline: as §1
# [57] = In vitro cytotoxic activity against human Detroit 562 cancer cell lines after 3 days of culture; format: functional; outline: as §1
# [58] = In vitro cytotoxic activity against human MCF7HTB-22 cancer cell lines after 3 days of culture; format: functional; outline: as §1
# [59] = Concentration required for 50% growth inhibition of human Hs 683 cancer cell lines after 3 days of culture; format: functional, cell-based; conditions: 72 h; outline: as §3
# [60] = In vitro cytotoxic activity against human Hs 729 cancer cell lines after 3 days of culture; format: functional; outline: as §1
# [61] = test system: Hs-578T; assay: In vitro cytotoxic activity against human Hs 578.T cancer cell lines after 3 days of culture; format: functional; outline: as §1
# [62] = test system: LoVo; assay: Concentration required for 50% growth inhibition of human LoVo cancer cell lines after 3 days of culture; format: functional, cell-based; conditions: 72 h; outline: as §3
smiles,measurement,setting,value
C[C@@H]1C[C@@]2(NC(=O)CS2)C2(O)O[C@@H]3C[C@@]4(CO)[C@@H](CC[C@@H]5[C@@H]4CC[C@]4(C)[C@@H](C6=CC(=O)OC6)CC[C@]54CO)C[C@H]3O[C@@H]2O1 (some centres undefined),Log IC50,[1],-7.5
same,Log IC50,[2],-7.7
same,Log IC50,[3],-8.6
same,Log IC50,[4],-8.2
same,Log IC50,[5],-7.6
same,Log IC50,[6],-8.1
same,Log IC50,[7],-8.2
same,Log IC50,[8],-8.1
same,Log IC50,[9],-8.1
same,Log IC50,[10],-7.8
same,Log IC50,[11],-7.4
same,Log IC50,[12],-6.4
same,Log IC50,[13],-8.7
same,Log IC50,[14],-8
same,Log IC50,[15],-7.5
same,Log IC50,[16],-7.4
same,Log IC50,[17],-8
same,Log IC50,[18],-8.1
same,Log IC50,[19],-8.2
same,Log IC50,[20],-7.8
same,Log IC50,[21],-8.3
same,Log IC50,[22],-8.5
same,Log IC50,[23],-8.2
same,Log IC50,[24],-8.3
same,Log IC50,[25],-7.4
same,Log IC50,[26],-8.7
same,Log IC50,[27],-8.6
same,Log IC50,[28],-8.3
same,Log IC50,[29],-7.4
same,Log IC50,[30],-7.4
same,Log IC50,[31],-8.4
same,Log IC50,[32],-8.1
same,Log IC50,[33],-7.7
same,Log IC50,[34],-8.3
same,IC50,[35],75 nM
same,MTD,[36],80 mg/kg
same,IC50,[37],8 nM
same,IC50,[38],9 nM
same,IC50,[39],24 nM
same,Log IC50,[40],-7.6
same,Log IC50,[41],-7.6
same,Log IC50,[42],-7.4
same,Log IC50,[43],-7.4
same,Log IC50,[44],-7.4
same,Log IC50,[45],-7.8
same,Log IC50,[46],-8.3
same,Log IC50,[47],-7
same,Log IC50,[48],-7.7
same,Log IC50,[49],-8.6
same,Log IC50,[50],-7.2
same,Log IC50,[51],-9
same,Log IC50,[52],-7.1
same,Log IC50,[53],-8.1
same,Log IC50,[54],-8.6
same,Log IC50,[55],-7.5
same,Log IC50,[56],-8
same,Log IC50,[57],-8.3
same,Log IC50,[58],-8.4
same,IC50,[59],3 nM
same,Log IC50,[60],-7.5
same,Log IC50,[61],-8.7
same,IC50,[62],10 nM
CC(=O)OC[C@]12C[C@H]3OC4(O)[C@@H](O[C@H](C)C[C@@]45N=C(N)CS5)O[C@@H]3C[C@@H]1CC[C@@H]1[C@@H]2CC[C@]2(C)[C@@H](C3=CC(=O)OC3)CC[C@]12CO (some centres undefined),IC50,[35],12100 nM
same,MTD,[36],>40 mg/kg
same,IC50,[37],3700 nM
same,IC50,[38],> 4150 nM
same,IC50,[39],4130 nM
same,IC50,[59],> 1280 nM
same,IC50,[62],3540 nM
